Assay results reported in ChEMBL document CHEMBL1649139, “A novel gene, erm(41), confers inducible macrolide resistance to clinical isolates of Mycobacterium abscessus but is absent from Mycobacterium chelonae” (2009).
Values after ≈ are worked out from the molar mass of the structure shown.

Tests used:
Type in all cases: functional
[1] = test system: Mycobacteroides abscessus; assay: Antimicrobial activity against Mycobacterium abscessus isolate MC879-2 at day 7 by broth microdilution method; settings: isolate MC879-2, 168 h
[2] = test system: Mycobacteroides abscessus; assay: Antimicrobial activity against Mycobacterium abscessus isolate MC1028 at day 7 preincubated with 0.1 ug/ml for 3 days by broth microdilution method
Procedure, shortened: (§1)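 Clarithromycin MIC by CLSI-conforming broth microdilution. Before testing, cultures were preincubated for 3 days, either in medium alone or in clarithromycin or erythromycin (tested range 0.01–1 μg/ml). Preincubation ran for at least two generations, judged by turbidity increase. Plates were read on day 3 and on extended incubation at days 5 to 14.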

[3] = test system: Mycobacteroides abscessus; assay: Antimicrobial activity against Mycobacterium abscessus isolate MAB30 at day 5 by broth microdilution method; settings: isolate MAB30, 120 h; procedure, shortened: as §1
[4] = test system: Mycobacteroides abscessus; assay: Antimicrobial activity against Mycobacterium abscessus isolate MC1082 at day 3 preincubated with 0.1 ug/ml erythromycin for 3 days by broth microdilution method; procedure, shortened: as §1
[5] = test system: Mycobacteroides abscessus; assay: Antimicrobial activity against Mycobacterium abscessus isolate MC1028 at day 14 preincubated with 0.1 ug/ml erythromycin for 3 days by broth microdilution method; procedure, shortened: as §1
[6] = test system: Mycobacteroides abscessus; assay: Antimicrobial activity against Mycobacterium abscessus isolate MC1082 at day 9 preincubated with 0.1 ug/ml for 3 days by broth microdilution method; procedure, shortened: as §1
[7] = test system: Mycolicibacterium smegmatis; assay: Antimicrobial activity against Mycobacterium smegmatis transformed with erm allele Mycobacterium abscessus isolate MC720 by broth microdilution method
[8] = test system: Mycolicibacterium smegmatis; assay: Antimicrobial activity against Mycobacterium smegmatis transformed with erm allele Mycobacterium abscessus isolate MC719 by broth microdilution method
[9] = test system: Mycobacteroides abscessus; assay: Antimicrobial activity against Mycobacterium abscessus isolate MAB30 at day 14 preincubated with 0.1 ug/ml erythromycin for 3 days by broth microdilution method; procedure, shortened: as §1
[10] = test system: Mycobacteroides abscessus; assay: Antimicrobial activity against Mycobacterium abscessus isolate MC720 at day 7 by broth microdilution method; settings: isolate MC720, 168 h
Procedure, shortened: (§2)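 Clinical M. abscessus isolates were preincubated for 3 days, either in medium alone or in clarithromycin or erythromycin at 0.01 to 1 μg/ml, allowing at least two generations of growth judged by turbidity. The clarithromycin MIC was then determined by CLSI-conforming broth microdilution, with plates read on day 3 and on extended incubation (days 5 to 14).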

[11] = test system: Mycobacteroides abscessus; assay: Antimicrobial activity against Mycobacterium abscessus isolate MC879 at day 7 preincubated with 0.1 ug/ml for 3 days by broth microdilution method
Procedure, shortened: (§3)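 To test inducible resistance, cultures were preincubated for 3 days in clarithromycin or erythromycin, within 0.01–1 μg/ml. The period was set so cultures passed at least two generations, judged by turbidity increase. Clarithromycin MIC was then determined by CLSI-conforming broth microdilution and read on the stated day, from day 3 up to 14.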

[12] = test system: Mycobacteroides abscessus; assay: Antimicrobial activity against Mycobacterium abscessus isolate MC723 at day 14 preincubated with 0.1 ug/ml erythromycin for 3 days by broth microdilution method
Procedure, shortened: (§4)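 Clarithromycin MIC by broth microdilution following CLSI guidelines. Before testing, organisms were preincubated for 3 days in medium alone or in clarithromycin or erythromycin (0.01–1 μg/ml), long enough for at least two generations judged by turbidity increase. MICs were read on day 3 and again on extended incubation out to day 14.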

[13] = test system: Mycobacteroides abscessus; assay: Antimicrobial activity against Mycobacterium abscessus isolate MC1028 at day 9 preincubated with 0.1 ug/ml erythromycin for 3 days by broth microdilution method; procedure, shortened: as §1
[14] = test system: Mycobacteroides abscessus; assay: Antimicrobial activity against Mycobacterium abscessus isolate MC879-2 at day 5 preincubated with 0.1 ug/ml for 3 days by broth microdilution method
[15] = test system: Mycobacteroides abscessus; assay: Antimicrobial activity against Mycobacterium abscessus isolate MC1448 at day 7 preincubated with 0.1 ug/ml for 3 days by broth microdilution method; procedure, shortened: as §4
[16] = test system: Mycobacteroides abscessus; assay: Antimicrobial activity against Mycobacterium abscessus isolate MC724 at day 7 by broth microdilution method; settings: isolate MC724, 168 h; procedure, shortened: as §2
[17] = test system: Mycobacteroides abscessus; assay: Antimicrobial activity against Mycobacterium abscessus isolate MC1028 at day 14 preincubated with 0.1 ug/ml for 3 days by broth microdilution method; procedure, shortened: as §1
[18] = test system: Mycolicibacterium smegmatis; assay: Antimicrobial activity against Mycobacterium smegmatis transformed with erm allele Mycobacterium abscessus isolate MC719 preincubated with 2 ug/ml erythromycin for 20 to 24 hrs by broth microdilution method
[19] = test system: Mycobacteroides abscessus; assay: Antimicrobial activity against Mycobacterium abscessus isolate MC719 at day 5 by broth microdilution method; settings: isolate MC719, 120 h; procedure, shortened: as §4
[20] = test system: Mycobacteroides abscessus; assay: Antimicrobial activity against Mycobacterium abscessus isolate MC1082 at day 7 preincubated with 0.1 ug/ml erythromycin for 3 days by broth microdilution method; procedure, shortened: as §1
[21] = test system: Mycobacteroides abscessus; assay: Antimicrobial activity against Mycobacterium abscessus isolate MC723 at day 5 by broth microdilution method; settings: isolate MC723, 120 h; procedure, shortened: as §4
[22] = test system: Mycobacteroides abscessus; assay: Antimicrobial activity against Mycobacterium abscessus isolate MAB30 at day 9 preincubated with 0.1 ug/ml for 3 days by broth microdilution method; procedure, shortened: as §1
[23] = test system: Mycobacteroides abscessus; assay: Antimicrobial activity against Mycobacterium abscessus isolate MC724 at day 3 by broth microdilution method; settings: isolate MC724, 72 h
Procedure, shortened: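 Clarithromycin MIC by broth microdilution following CLSI guidelines. Organisms were preincubated […], for 3 days before the assay. This allowed at least two generations, judged by the rise in turbidity. The MIC was read at the stated day, with incubation extended from day 3 to as long as 14 days.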

[24] = test system: Mycobacteroides abscessus; assay: Antimicrobial activity against Mycobacterium abscessus isolate MC1082 at day 7 preincubated with 0.1 ug/ml for 3 days by broth microdilution method; procedure, shortened: as §1
[25] = test system: Mycobacteroides abscessus; assay: Antimicrobial activity against Mycobacterium abscessus isolate MC1082 at day 14 preincubated with 0.1 ug/ml erythromycin for 3 days by broth microdilution method; procedure, shortened: as §1
[26] = test system: Mycobacteroides abscessus; assay: Antimicrobial activity against Mycobacterium abscessus isolate MC879 on day 4 by broth microdilution method; settings: isolate MC879, 96 h
[27] = test system: Mycobacteroides abscessus; assay: Antimicrobial activity against Mycobacterium abscessus isolate MC879 on day 10 by broth microdilution method; settings: isolate MC879, 240 h
[28] = test system: Mycobacteroides abscessus; assay: Antimicrobial activity against Mycobacterium abscessus isolate MC958 at day 14 preincubated with 0.1 ug/ml for 3 days by broth microdilution method; procedure, shortened: as §3
[29] = test system: Mycobacteroides abscessus; assay: Antimicrobial activity against Mycobacterium abscessus isolate MC879 at day 5 preincubated with 0.1 ug/ml erythromycin for 3 days by broth microdilution method; procedure, shortened: as §2
[30] = test system: Mycobacteroides abscessus; assay: Antimicrobial activity against Mycobacterium abscessus isolate MC879-2 at day 3 by broth microdilution method; settings: isolate MC879-2, 72 h
[31] = test system: Mycobacteroides abscessus; assay: Antimicrobial activity against Mycobacterium abscessus isolate MC958 at day 5 preincubated with 0.1 ug/ml for 3 days by broth microdilution method; procedure, shortened: as §2
[32] = test system: Mycobacteroides abscessus; assay: Antimicrobial activity against Mycobacterium abscessus isolate MC958 on day 10 by broth microdilution method; settings: isolate MC958, 240 h
[33] = test system: Mycobacteroides abscessus; assay: Antimicrobial activity against Mycobacterium abscessus isolate MC1082 at day 14 preincubated with 0.1 ug/ml for 3 days by broth microdilution method; procedure, shortened: as §1
[34] = test system: Mycobacteroides abscessus; assay: Antimicrobial activity against Mycobacterium abscessus isolate MC1448 at day 5 by broth microdilution method; settings: isolate MC1448, 120 h; procedure, shortened: as §4
[35] = test system: Mycobacteroides abscessus; assay: Antimicrobial activity against Mycobacterium abscessus isolate MC958 at day 3 preincubated with 0.1 ug/ml for 3 days by broth microdilution method; procedure, shortened: as §3
[36] = test system: Mycobacteroides abscessus; assay: Antimicrobial activity against Mycobacterium abscessus isolate MAB30 at day 9 preincubated with 0.1 ug/ml erythromycin for 3 days by broth microdilution method; procedure, shortened: as §1

Question: Which results are given for `CC[C@H]1OC(=O)[C@H](C)[C@@H](O[C@H]2C[C@@](C)(OC)[C@@H](O)[C@H](C)O2)[C@H](C)[C@@H](O[C@@H]2O[C@H](C)C[C@H](N(C)C)[C@H]2O)[C@](C)(OC)C[C@@H](C)C(=O)[C@H](C)[C@@H](O)[C@]1(C)O` [CLARITHROMYCIN]?
Answer: MIC [1]: > 32 µg/mL; MIC [2]: ≤ 0.5 µg/mL; MIC [3]: ≤ 0.5 µg/mL; MIC [4]: ≤ 0.5 µg/mL; MIC [5]: ≤ 0.5 µg/mL; MIC [6]: ≤ 0.5 µg/mL; MIC [7]: 2 µg/mL (≈ 2.67 µM); MIC [8]: 2 µg/mL (≈ 2.67 µM); MIC [9]: ≤ 0.5 µg/mL; MIC [10]: 8 µg/mL (≈ 10.7 µM); MIC [11]: > 32 µg/mL; MIC [12]: > 32 µg/mL; MIC [13]: ≤ 0.5 µg/mL; MIC [14]: > 32 µg/mL; MIC [15]: > 32 µg/mL; MIC [16]: 8 µg/mL (≈ 10.7 µM); MIC [17]: ≤ 0.5 µg/mL; MIC [18]: 16 µg/mL; MIC [19]: 1 µg/mL (≈ 1.34 µM); MIC [20]: ≤ 0.5 µg/mL; MIC [21]: 1 µg/mL (≈ 1.34 µM); MIC [22]: ≤ 0.5 µg/mL; MIC [23]: ≤ 0.5 µg/mL; MIC [24]: ≤ 0.5 µg/mL; MIC [25]: ≤ 0.5 µg/mL; MIC [26]: ≤ 2 µg/mL; MIC [27]: 32 µg/mL (≈ 42.8 µM); MIC [28]: > 32 µg/mL; MIC [29]: 4 µg/mL; MIC [30]: > 32 µg/mL; MIC [31]: 4 µg/mL (≈ 5.35 µM); MIC [32]: 32 µg/mL (≈ 42.8 µM); MIC [33]: ≤ 0.5 µg/mL; MIC [34]: > 32 µg/mL; MIC [35]: ≤ 0.5 µg/mL; MIC [36]: ≤ 0.5 µg/mL
